PubChem BioAssay
Active and inactive are the calls of the source.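 The calls were made as follows, unless noted: active = inhibition above 20% together with a positive visual image hit; inconclusive = visual image hit but inhibition not above 20%; inactive = no visual image hit.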

Legend:
[1] = inhibitors of TNFa-induced NFkB p65 translocation, primary screen, imaging, HUVEC, MLSMR starter and 10KST1 sets (AID 438); settings: HUVEC TNFa-induced p65 nuclear translocation; cell count: measured here: nuclei count (cytotoxicity indicator), at 2.08 µM; inhibition: at 2 µM, stronger effect = higher value, 0% TNFa-plus-vehicle, 100% no-TNFa wells;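 also: compound added about 3h40 before a 20 min TNFalpha stimulation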;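 as to inhibition: signal is the nuclear over cytoplasmic p65 intensity ratio per well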
[2] = reduction of polyQ htt aggregates in cells – imaging, exon1htt(103Q)mCFP cells, high-content imaging, primary screen (AID 483;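 active = visual image review flags a hit and inhibition of aggregation exceeds 20%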;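 also: compound exposure lasted 3 days before fixation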;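 as to nuclei count: percent of the per-plate median nuclei count of sample wells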); settings: exon1htt(103Q)mCFP cell line, aggregate imaging, at 2 µM; inhibition of aggregation: stronger effect = higher value; nuclei count: measured here: cell count, toxicity
[3] = endothelial E-selectin expression blockers – imaging, HUVEC, immunofluorescence, MLSMR starter and 10KST1 sets, primary screen (AID 487;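 active = visually confirmed hit in the image check and inhibition above 20%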;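 as to inhibition: signal is fraction of cell area covered by stained E-selectin grains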;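 as to nuclei count: 100% = median nuclei count of all wells on the same plate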); settings: HUVEC TNFalpha-induced E-selectin immunofluorescence imaging, at 2 µM; inhibition: stronger effect = higher value; nuclei count: measured here: cell number, toxicity
[4] = target: Voltage-gated potassium channel subunit beta-2 (Rattus norvegicus) (UniProt P62483); assay: inhibitors of rat Kvbeta2 reductase activity – biochemical, NADPH fluorescence, primary screen (AID 622;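 active = fluorescence slope higher than the sample average by over 3 SD, cut at about -0.22 in these data, passing the limit was not always enough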;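 also: slope of raw intensity against log time taken from 70 to 1610 s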); settings: recombinant KvBeta, 4-cyanobenzaldehyde reduction, at 10 µM, stronger effect = higher value
Chain of Voltage-gated potassium channel subunit beta-2 (Rattus norvegicus) (P62483 whole entry, looked up): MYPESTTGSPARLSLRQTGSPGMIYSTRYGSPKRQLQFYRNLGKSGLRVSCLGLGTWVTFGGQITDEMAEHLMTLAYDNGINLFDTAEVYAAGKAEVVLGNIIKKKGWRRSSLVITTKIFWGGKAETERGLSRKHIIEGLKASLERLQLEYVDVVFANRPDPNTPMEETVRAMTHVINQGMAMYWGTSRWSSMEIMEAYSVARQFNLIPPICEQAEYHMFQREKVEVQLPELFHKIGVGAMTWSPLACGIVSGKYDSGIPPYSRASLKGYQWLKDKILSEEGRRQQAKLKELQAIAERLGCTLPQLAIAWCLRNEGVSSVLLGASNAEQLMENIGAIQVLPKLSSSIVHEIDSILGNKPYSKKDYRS

[5] = target: Voltage-gated potassium channel subunit beta-2 (Rattus norvegicus) (UniProt P62483); assay: enhancers of rat Kvbeta2 NADPH turnover – biochemical, NADPH fluorescence, primary screen (AID 623;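 active = NADPH fluorescence slope more negative than the mean of all samples by about 3 SD, 99.7% confidence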;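 also: fluorescence intensity change per second fitted from 20 to 320 s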); settings: Recombinant KvBeta, NADPH fluorescence decrease slope, 10 min; at 10 µM; stronger effect = lower value
[6] = target: Muscarinic acetylcholine receptor M4 (Homo sapiens) (UniProt P08173); assay: M4-linked GIRK flux change, two-sided – cell-based, HEK293 M4/GIRK, thallium flux, BTC-AM, M4 allosteric agonist project, primary screen (AID 625;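 active = fluorescence slope after compound addition differing from the mean of all tested samples at 99.7% confidence, mostly higher but some lower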;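 also: thallium influx through GIRK channels coupled to M4 in HEK293 cells with BTC-AM dye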); settings: at 10 µM, actives lie on both sides
Chain of Muscarinic acetylcholine receptor M4 (Homo sapiens) (P08173 whole entry, looked up): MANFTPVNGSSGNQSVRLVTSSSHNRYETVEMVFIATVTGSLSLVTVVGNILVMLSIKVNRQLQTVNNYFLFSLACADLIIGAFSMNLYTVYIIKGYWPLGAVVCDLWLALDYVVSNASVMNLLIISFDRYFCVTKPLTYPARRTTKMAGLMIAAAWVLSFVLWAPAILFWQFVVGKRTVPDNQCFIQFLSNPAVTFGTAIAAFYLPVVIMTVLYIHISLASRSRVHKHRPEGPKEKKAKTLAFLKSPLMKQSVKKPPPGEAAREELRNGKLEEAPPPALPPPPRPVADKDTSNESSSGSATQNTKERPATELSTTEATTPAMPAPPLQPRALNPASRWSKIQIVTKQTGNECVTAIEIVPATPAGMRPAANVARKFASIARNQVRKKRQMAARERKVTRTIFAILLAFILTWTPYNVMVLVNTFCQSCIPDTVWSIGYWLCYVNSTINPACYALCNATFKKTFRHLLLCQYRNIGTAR
Procedure, shortened: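 Material: HEK293 cells with M4 receptor and GIRK channels; Times: cells overnight at 37 °C, BTC-AM loading 1 h, reads 2 min total; Technique: kinetic BTC-AM fluorescence sampled at 1 Hz, 10 s pre-addition baseline; Read-out basis: slope over 15–24 s of trace normalized to starting intensity; Controls: carbachol positive, DMSO negative.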

[7] = blockers of RIG-like receptor reporter activation – cell-based, Sendai virus stimulus, luciferase, 10K MLSCN set, TLR/RLR signaling modifier project, primary screen (AID 602276;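 active = inhibition at or above 50% at 10 µM; inactive = inhibition below 50%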;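 also: firefly luciferase from ISG56 promoter only with Renilla not read in this screen; 0% = Sendai virus plus DMSO and 100% = medium plus DMSO without virus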); settings: HEK293 RL24 IRF3 luciferase reporter, at 10 µM, stronger effect = higher value
[8] = TLR3 IRF3 reporter activation blockers – cell-based, poly I:C stimulus, luciferase, 10K MLSCN set, primary screen (AID 602277;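 active = inhibition of the reporter signal at or above 50%; inactive = inhibition below 50%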); settings: HEK293-TLR3 RL24 IRF3 luciferase reporter, at 10 µM, stronger effect = higher value

Compound	cell count [1]	inhibition [1]	inhibition of aggregation [2]	nuclei count [2]	inhibition [3]	nuclei count [3]	fluorescence slope [4]	NADPH fluorescence slope [5]	fluorescence slope [6]	inhibition [7]	inhibition [8]
COc1ccc(-c2nc(N3CCCC3)[nH]c(=O)c2C#N)cc1	373	-48.5% (inactive)	-7.1% (inactive)	107%	-50.2% (inactive)	114%	-0.471 (inactive)	-1.8e-05 (inactive)	0.0047 (inactive)	18.9% (inactive)	13% (inactive)
CCOc1ccc(N(CC(=O)NCC2CCCO2)S(=O)(=O)c2ccc(OC)c(OC)c2)cc1 (centres undefined)	326	3.5% (inactive)	-10.6% (inactive)	107%	-47% (inactive)	112%	-0.572 (inactive)	-3.5e-05 (inactive)	0.00351 (inactive)	10.6% (inactive)	18.4% (inactive)
CCCc1cc(C(N)=O)c(NC(=O)c2ccco2)s1	356	-5.6% (inactive)	2.7% (inactive)	97.2%	-45% (inactive)	111%	-0.54 (inactive)	-5.6e-05 (inactive)	0.00337 (inactive)	-0.517% (inactive)	-22.9% (inactive)
CCN(CC)c1ccc2c(c1)C(=O)N(C)C2=O	580	-1.9% (inactive)	-5.6% (inactive)	92.2%	-49% (inactive)	104%	-0.417 (inactive)	-6.9e-05 (inactive)	0.00562 (inactive)	-6.87% (inactive)	-37.5% (inactive)
COc1ccc(OC)c(CNC(=O)CCN2C(=O)COc3ccccc32)c1	663	14.4% (inactive)	21.7% (inactive)	64%	-29.9% (inactive)	110%	-0.479 (inactive)	-6e-05 (inactive)	0.00555 (inactive)	-19.9% (inactive)	-11.1% (inactive)
Cc1ccsc1C1C2=C(CCCC2=O)Nc2ncnn21 (centres undefined)	266	-3.8% (inactive)	15.5% (inactive)	86.7%	-2.9% (inactive)	101%	-0.523 (inactive)	-0.000154 (inactive)	0.00358 (inactive)	12.8% (inactive)	16.1% (inactive)
CCOC(=O)Nc1cc(OCC)c(NC(=O)C2CC2)cc1OCC	589	-12.9% (inactive)	-15% (inactive)	117%	-52.7% (inactive)	119%	-0.439 (inactive)	-4.7e-05 (inactive)	0.00711 (inactive)	3.59% (inactive)	11.8% (inactive)
COc1ccccc1N(CC(=O)NCc1ccccc1)S(C)(=O)=O	665	-8.2% (inactive)	6.6% (inactive)	106%	-67.8% (inactive)	114%	-0.28 (inactive)	-4.1e-05 (inactive)	0.00584 (inactive)	-3.25% (inactive)	14% (inactive)
O=C1COc2ccc(C(=O)NCc3ccco3)cc2N1	668	-0.8% (inactive)	-4.2% (inactive)	79.6%	85.2% (active)	82.3%	-0.575 (inactive)	-3.7e-05 (inactive)	0.00601 (inactive)	-3.82% (inactive)	9.4% (inactive)
CC(C)NC(=O)c1ccccc1NC(=O)c1ccccc1N(C)S(C)(=O)=O	554	25% (inactive)	6.8% (inactive)	104%	-155% (inactive)	101%	-0.456 (inactive)	-5.7e-05 (inactive)	0.00572 (inactive)	10.6% (inactive)	13.7% (inactive)
CC(Oc1ccccc1)C(=O)N1CCCc2ccccc21 (centres undefined)	474	9.1% (inactive)	-2.8% (inactive)	118%	-43.6% (inactive)	112%	-0.239 (inactive)	1.4e-05 (inactive)	0.00527 (inactive)	2.1% (inactive)	29.5% (inactive)
CCc1nc2c(cnn2-c2ccc(Cl)cc2)c(=O)n1-c1ccc2c(c1)OCCO2	706	-7.7% (inactive)	-5.1% (inactive)	120%	-49.7% (inactive)	122%	-0.543 (inactive)	-1.7e-05 (inactive)	0.00631 (inactive)	3.09% (inactive)	-2.86% (inactive)
COc1cccc(CNC(=O)C2CCN(S(=O)(=O)c3ccc(F)cc3)CC2)c1	603	9.6% (inactive)	5.3% (inactive)	103%	-47.8% (inactive)	123%	-0.553 (inactive)	-5.5e-05 (inactive)	0.00553 (inactive)	19.5% (inactive)	20.1% (inactive)
O=C(Cn1nc(-c2ccc(Cl)cc2)ccc1=O)NCCCN1CCN(Cc2ccccc2)CC1	518	10.6% (inactive)	-12.5% (inactive)	97.4%	-351% (inactive)	135%	-0.585 (inactive)	3e-05 (inactive)	0.00673 (inactive)	-9.82% (inactive)	-23.5% (inactive)
